What was measured:
[1] = target: T1, P-STAT1 (Homo sapiens, UniProt P42224); assay: TIRF-PBM: inhibition of P-STAT1 equilibrium binding to DNA array; details: 20 µM compound, 50 nM P-STAT1
T1 sequence (P42224 1-750): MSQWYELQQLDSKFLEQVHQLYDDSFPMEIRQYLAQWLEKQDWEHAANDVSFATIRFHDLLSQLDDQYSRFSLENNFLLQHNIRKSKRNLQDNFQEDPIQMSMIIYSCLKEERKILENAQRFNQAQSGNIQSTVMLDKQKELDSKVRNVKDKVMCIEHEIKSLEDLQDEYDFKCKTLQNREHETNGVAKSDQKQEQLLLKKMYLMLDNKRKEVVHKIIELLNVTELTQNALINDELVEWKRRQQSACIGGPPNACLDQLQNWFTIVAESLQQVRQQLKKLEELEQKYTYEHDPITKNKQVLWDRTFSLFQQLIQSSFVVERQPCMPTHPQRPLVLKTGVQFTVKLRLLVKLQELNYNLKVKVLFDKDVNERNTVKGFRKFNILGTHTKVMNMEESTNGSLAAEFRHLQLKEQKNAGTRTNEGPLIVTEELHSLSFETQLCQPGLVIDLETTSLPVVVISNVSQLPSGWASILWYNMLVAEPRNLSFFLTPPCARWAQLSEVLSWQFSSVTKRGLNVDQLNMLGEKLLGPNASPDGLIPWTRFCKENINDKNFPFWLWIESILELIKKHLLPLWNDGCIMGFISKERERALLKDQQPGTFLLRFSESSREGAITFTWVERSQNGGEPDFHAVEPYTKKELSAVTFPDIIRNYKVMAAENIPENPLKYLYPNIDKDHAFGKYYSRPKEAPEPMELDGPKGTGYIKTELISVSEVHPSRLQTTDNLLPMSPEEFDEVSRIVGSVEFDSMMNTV
Method in brief: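 Phosphorylated STAT1 (50 nM), amine-labelled with DyLight dyes, with test compound (20 μM final, from 5 mM DMSO stock). Flowed >30 min at 25°C over dsDNA hydrogel microarray; TIRF read, 20 s exposures. Intensities from 5–10 replicate spots, binned as GAS palindrome with 3-nt spacer, half-GAS, or absent/misspaced GAS.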

[2] = test system: STAT3; details: STAT3, at this concentration (20 µM), in cells and in vivo; cited from earlier work
[3] = target: Myc/Max (Homo sapiens, UniProt P01106); assay: TIRF-PBM: inhibition of Myc/Max equilibrium binding to DNA array; details: 50 μM Mycro3, 10 nM Myc/Max
Chain of Myc/Max (Homo sapiens, UniProt P01106) (P01106 whole entry): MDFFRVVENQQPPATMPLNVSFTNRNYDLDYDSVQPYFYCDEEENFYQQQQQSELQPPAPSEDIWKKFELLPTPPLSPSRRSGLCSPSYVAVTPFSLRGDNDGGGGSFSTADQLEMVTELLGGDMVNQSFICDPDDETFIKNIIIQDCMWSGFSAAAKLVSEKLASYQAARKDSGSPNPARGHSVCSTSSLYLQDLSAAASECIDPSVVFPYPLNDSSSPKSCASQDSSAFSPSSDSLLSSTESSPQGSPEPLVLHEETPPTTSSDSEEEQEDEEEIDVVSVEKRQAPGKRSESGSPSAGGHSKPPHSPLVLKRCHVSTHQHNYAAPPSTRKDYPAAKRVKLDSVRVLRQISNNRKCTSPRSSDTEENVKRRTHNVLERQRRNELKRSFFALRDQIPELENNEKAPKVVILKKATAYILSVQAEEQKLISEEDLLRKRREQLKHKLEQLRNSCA
Method in brief: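 DyLight-labelled Myc/Max (His-tagged c-Myc and Max expressed separately in E. coli, then denatured and renatured together) with test compound (5 mM DMSO stock, 50 μM final). Equilibrium intensity from 5–10 replicate spots; E-box consensus vs mutated/absent bins compared by two-tailed t-test with Welch's correction.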

[4] = test system: Myc/Max; details: read-out: reported IC50; obtained with a cognate-binding site; cited from earlier work

SMILES | adjusted binding intensity at 'Half Sites' [1] | adjusted binding intensity at 'Poor Affinity' sites [1] | average adjusted binding intensity at 'High Affinity' sites, % of the no-inhibitor control [1] | fold reduction in binding at 'High Affinity' sites [1] | DNA binding, % of normal activity [2] | Myc/Max binding intensity at 'high affinity' sites, % signal [3] | Myc/Max binding signal at weaker affinity sites [3] | IC50 [4]
CC(=O)c1cccc2c1C(=O)c1cccc(O)c1C2=O [LLL3] | 59.4 ± 15.5% | 42.4 ± 13.1% | 12.6 ± 4.9% | ~8 fold | ~40% | – | – | –
CCOC(=O)c1cnn(-c2ccccc2)c1NC(=O)c1cc2nc(-c3ccco3)cc(C(F)(F)Cl)n2n1 [Mycro3] | – | – | – | – | – | 68.5 ± 10.6% | 66.2 ± 23.7% | 40 ± 13 µM
